Laboratory results: ChEMBL document CHEMBL1671723, “Bioavailability and efficacy of levofloxacin against Francisella tularensis in the common marmoset (Callithrix jacchus)” (Antimicrob Agents Chemother, 2010)
The source made the active and inactive calls. The calls are words filed in the database; no cut-off is given here.

What was measured:
[1] = Cmax in human at 500 mg, po QD measured on day 10 by […] analysis; conditions: in vivo
Homo sapiens [2] = assay: AUC (0 to infinity) in human at 500 mg, po QD measured on day 10 by […] analysis; type: ADME, organism-based, Plasma; parameters: dose 500 mg, route oral, time infinity; conditions: in vivo
[3] = Tmax in human at 500 mg, po QD measured on day 10 by […] analysis; type: ADME, organism-based; conditions: in vivo
[4] = Half life in human at 500 mg, po QD measured on day 10 by LS/MS/MS analysis; type: ADME, organism-based; conditions: in vivo
[5] = Tmax in common marmoset at 40 mg/kg, po BID measured on day 7 by […] analysis; type: ADME, organism-based, Callithrix jacchus; parameters: dose 40 mg/kg, route oral; conditions: in vivo
Outline: (§1)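 Oral levofloxacin, 40 mg/kg twice daily in banana milkshake for 7 consecutive days. Day-7 sampling: predose and 1, 4 and 8 h (group A, n=3); 0.5, 2, 6 and 12 h (group B, n=3). Lithium-heparin plasma was held at −70°C and quantified by LC-MS/MS-ESI against spiked-plasma standards (0.1–50 μg/ml). PK parameters were derived.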

Callithrix jacchus [6] = assay: AUC in common marmoset at 40 mg/kg, po BID measured on day 7 by […] analysis; type: ADME, organism-based, Plasma; parameters: dose 40 mg/kg, route oral; conditions: in vivo; outline: as §1
[7] = Cmax in common marmoset at 40 mg/kg, po BID measured on day 7 by […] analysis; type: ADME, organism-based, Callithrix jacchus; parameters: dose 40 mg/kg, route oral; conditions: in vivo; outline: as §1
[8] = Half life in common marmoset at 40 mg/kg, po BID measured on day 7 by […] analysis; type: ADME, organism-based, Callithrix jacchus; parameters: dose 40 mg/kg, route oral; conditions: in vivo; outline: as §1
Callithrix jacchus [9] = assay: AUC in common marmoset at 40 mg/kg, po BID measured on day 1 by […] analysis; type: ADME, organism-based, Plasma; parameters: dose 40 mg/kg, route oral; conditions: in vivo
Outline: (§2)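 Marmosets were dosed orally with 40 mg/kg levofloxacin twice daily in banana milkshake for 7 days. On day 1, group A (n=3) was bled predose and at 1, 4 and 8 h, and group B (n=3) at 0.5, 2, 6 and 12 h. Heparinised plasma was stored at −70°C and measured by LC-MS/MS-ESI (calibration 0.1–50 μg/ml). PK parameters were calculated.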

[10] = Cmax in common marmoset at 40 mg/kg, po BID measured on day 1 by […] analysis; type: ADME, organism-based, Callithrix jacchus; parameters: dose 40 mg/kg, route oral; conditions: in vivo; outline: as §2
[11] = Half life in common marmoset at 40 mg/kg, po BID measured on day 1 by […] analysis; type: ADME, organism-based, Callithrix jacchus; parameters: dose 40 mg/kg, route oral; conditions: in vivo; outline: as §2
Callithrix jacchus [12] = assay: AUC in common marmoset at 40 mg/kg, po measured on day 1 by […] analysis; type: ADME, organism-based, Plasma; parameters: dose 40 mg/kg, route oral; conditions: in vivo
Outline: (§3)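 Six marmosets (25–64 months, 310–560 g) received one oral 40 mg/kg levofloxacin dose in banana milkshake. Two groups of three were bled at 0.5, 2 and 6 h or at 1, 4 and 8 h. Lithium-heparin plasma was stored at −70°C and assayed by LC-MS/MS-ESI against a spiked-plasma calibration curve (0.1–50 μg/ml). PK parameters were derived from the pooled profile.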

[13] = Half life in common marmoset at 40 mg/kg, po measured on day 1 by […] analysis; type: ADME, organism-based, Callithrix jacchus; parameters: dose 40 mg/kg, route oral; conditions: in vivo; outline: as §3
[14] = Cmax in common marmoset at 40 mg/kg, po measured on day 1 by […] analysis; type: ADME, organism-based, Callithrix jacchus; parameters: dose 40 mg/kg, route oral; conditions: in vivo; outline: as §3
[15] = Tmax in human at 500 mg, po by […] analysis; type: ADME, organism-based; conditions: in vivo
[16] = Half life in human at 500 mg, po by LS/MS/MS analysis; type: ADME, organism-based; conditions: in vivo
[17] = Cmax in human at 500 mg, po by […] analysis; conditions: in vivo
Homo sapiens [18] = assay: AUC (0 to infinity) in human at 500 mg, po by […] analysis; type: ADME, organism-based, Plasma; parameters: dose 500 mg, time infinity, route oral; conditions: in vivo
[19] = Half life in Rhesus monkey at 15 mg/kg followed by 4 mg/kg in 12 hrs dosing interval by LS/MS/MS analysis; type: ADME, organism-based, Macaca mulatta; conditions: in vivo
[20] = Tmax in Rhesus monkey at 15 mg/kg followed by 4 mg/kg in 12 hrs dosing interval by […] analysis; type: ADME, organism-based, Macaca mulatta; conditions: in vivo
[21] = Cmax in Rhesus monkey at 15 mg/kg followed by 4 mg/kg in 12 hrs dosing interval by […] analysis; type: ADME, organism-based, Macaca mulatta; parameters: dose 15 mg/kg; conditions: in vivo
Rhesus monkey [22] = assay: AUC (0 to infinity) in Rhesus monkey at 15 mg/kg followed by 4 mg/kg in 12 hrs dosing interval by […] analysis; type: ADME, organism-based, Macaca mulatta, Plasma; parameters: dose 15 mg/kg, time infinity; conditions: in vivo
[23] = Half life in Rhesus monkey at 15 mg/kg by LS/MS/MS analysis; type: ADME, organism-based, Macaca mulatta; parameters: dose 15 mg/kg; conditions: in vivo
[24] = Tmax in Rhesus monkey at 15 mg/kg by […] analysis; type: ADME, organism-based, Macaca mulatta; parameters: dose 15 mg/kg; conditions: in vivo
[25] = Cmax in Rhesus monkey at 15 mg/kg by […] analysis; type: ADME, organism-based, Macaca mulatta; parameters: dose 15 mg/kg; conditions: in vivo
Rhesus monkey [26] = assay: AUC (0 to infinity) in Rhesus monkey at 15 mg/kg by […] analysis; type: ADME, organism-based, Macaca mulatta, Plasma; parameters: time infinity, dose 15 mg/kg; conditions: in vivo
Francisella tularensis = assay: Antimicrobial activity against Francisella tularensis SCHU S4 infected in common marmoset assessed as survival of marmoset at 16.5 mg/kg BID for 10 days measured on day 24; type: functional, organism-based; parameters: dose 16.5 mg/kg

Question: With `C[C@H]1COc2c(N3CCN(C)CC3)c(F)cc3c(=O)c(C(=O)O)cn1c23.C[C@H]1COc2c(N3CCN(C)CC3)c(F)cc3c(=O)c(C(=O)O)cn1c23.O` [LEVOFLOXACIN] as the compound, how does the Cmax [1] read?
Answer: The Cmax was 5700 ng/mL.

Question: And the AUC (Homo sapiens [2])?
Answer: Its AUC is 47500 ng·h/mL.

Question: And the Tmax [3]?
Answer: Its Tmax is 1.1 h.

Question: What about the half-life [4] of the same compound?
Answer: The half-life was 7.6 h.

Question: What about the Tmax [5] of the same compound?
Answer: Its Tmax is 0.5 h.

Question: What about the AUC (Callithrix jacchus [6]) of the same compound?
Answer: Its AUC is 81.4 µg/mL/h.

Question: And the Cmax [7]?
Answer: Its Cmax is 20900 ng/mL.

Question: And the half-life [8]?
Answer: Its half-life is 2.3 h.

Question: What about the AUC (Callithrix jacchus [9]) of the same compound?
Answer: The AUC was 63.6 µg/mL/h.

Question: And the Cmax [10]?
Answer: The Cmax was 16500 ng/mL.

Question: What about the half-life [11] of the same compound?
Answer: Its half-life is 2.4 h.

Question: What about the AUC (Callithrix jacchus [12]) of the same compound?
Answer: Its AUC is 112.4 µg/mL/h.

Question: What about the half-life [13] of the same compound?
Answer: The half-life was 3.9 h.

Question: And the Cmax [14]?
Answer: The Cmax was 18800 ng/mL.

Question: What about the Tmax [15] of the same compound?
Answer: The Tmax was 1.5 h.

Question: And the half-life [16]?
Answer: Its half-life is 6.4 h.

Question: And the Cmax [17]?
Answer: Its Cmax is 8500 ng/mL.

Question: What about the AUC (Homo sapiens [18]) of the same compound?
Answer: The AUC was 56300 ng·h/mL.

Question: What about the half-life [19] of the same compound?
Answer: Its half-life is 3.4 h.

Question: What about the Tmax [20] of the same compound?
Answer: Its Tmax is 2.2 h.

Question: And the Cmax [21]?
Answer: Its Cmax is 5300 ng/mL.

Question: What about the AUC (Rhesus monkey [22]) of the same compound?
Answer: Its AUC is 33400 ng·h/mL.

Question: And the half-life [23]?
Answer: The half-life was 2 h.

Question: And the Tmax [24]?
Answer: Its Tmax is 1.5 h.

Question: What about the Cmax [25] of the same compound?
Answer: Its Cmax is 5100 ng/mL.

Question: What about the AUC (Rhesus monkey [26]) of the same compound?
Answer: Its AUC is 21300 ng·h/mL.

Question: And the Activity (Francisella tularensis)?
Answer: The Activity was “Active”.
